Active and inactive are the calls of the source.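 How the source made its calls, unless noted: active means inhibition above 20% together with a positive visual image hit; inconclusive means visual image hit but inhibition not above 20%; inactive means no visual image hit.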
Columns and labels:
[1] = inhibitors of TNFa-induced NFkB p65 translocation, primary screen, imaging, HUVEC, MLSMR starter and 10KST1 sets (AID 438); conditions: HUVEC TNFa-induced p65 nuclear translocation; cell count: measured here: nuclei count (cytotoxicity indicator), at 2.08 µM unless noted; inhibition: at 2 µM, stronger effect = higher value unless noted;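 further: compound added about 3h40 before a 20 min TNFalpha stimulation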;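 on inhibition: signal is the nuclear over cytoplasmic p65 intensity ratio per well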
[2] = inhibitors of mutant huntingtin aggregation, primary screen, imaging, exon1htt(103Q)mCFP cells, high-content imaging (AID 483;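 active means visual image review flags a hit and inhibition of aggregation exceeds 20%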;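 further: compound exposure lasted 3 days before fixation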;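 on nuclei count: percent of the per-plate median nuclei count of sample wells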); conditions: exon1htt(103Q)mCFP cell line, aggregate imaging, at 2 µM; inhibition of aggregation: stronger effect = higher value; nuclei count: measured here: cell count, toxicity
[3] = inhibitors of E-selectin induction by TNFa, primary screen, imaging, HUVEC, immunofluorescence, MLSMR starter and 10KST1 sets (AID 487;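 active means visually confirmed hit in the image check and inhibition above 20%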;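 on inhibition: signal is fraction of cell area covered by stained E-selectin grains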;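 on nuclei count: 100% = median nuclei count of all wells on the same plate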); conditions: HUVEC TNFalpha-induced E-selectin immunofluorescence imaging, at 2 µM; inhibition: stronger effect = higher value; nuclei count: measured here: cell number, toxicity
[4] = molecular target: Voltage-gated potassium channel subunit beta-2 (Rattus norvegicus) (UniProt P62483); test: KvBeta enzyme negative modulators, primary screen, biochemical, NADPH fluorescence (AID 622;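 active means fluorescence slope higher than the sample average by over 3 SD, cut at about -0.22 in these data, passing the limit was not always enough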;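 further: slope of raw intensity against log time taken from 70 to 1610 s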); conditions: recombinant KvBeta, 4-cyanobenzaldehyde reduction, at 10 µM, stronger effect = higher value
[5] = molecular target: Voltage-gated potassium channel subunit beta-2 (Rattus norvegicus) (UniProt P62483); test: KvBeta positive modulators, primary screen, biochemical, NADPH fluorescence (AID 623;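 active means NADPH fluorescence slope more negative than the mean of all samples by about 3 SD, 99.7% confidence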;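 further: fluorescence intensity change per second fitted from 20 to 320 s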); conditions: Recombinant KvBeta, NADPH fluorescence decrease slope, 10 min; at 10 µM; stronger effect = lower value
[6] = molecular target: Muscarinic acetylcholine receptor M4 (Homo sapiens) (UniProt P08173); test: compounds altering M4/GIRK thallium flux, either direction, primary screen, M4 allosteric agonist project, cell-based, HEK293 M4/GIRK, BTC-AM (AID 625;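 active means fluorescence slope after compound addition differing from the mean of all tested samples at 99.7% confidence, mostly higher but some lower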;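 further: thallium influx through GIRK channels coupled to M4 in HEK293 cells with BTC-AM dye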); conditions: at 10 µM, actives lie on both sides
Procedure, shortened: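 Material: HEK293 cells with M4 receptor and GIRK channels; Times: cells overnight at 37 °C, BTC-AM loading 1 h, reads 2 min total; Technique: kinetic BTC-AM fluorescence sampled at 1 Hz, 10 s pre-addition baseline; Read-out basis: slope over 15–24 s of trace normalized to starting intensity; Controls: carbachol positive, DMSO negative.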

[7] = inhibitors of Sendai virus-induced IRF3 signaling, primary screen, TLR/RLR signaling modifier project, cell-based, Sendai virus stimulus, luciferase, 10K MLSCN set (AID 602276;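 active means inhibition at or above 50% at 10 µM; inactive means inhibition below 50%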;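 further: firefly luciferase from ISG56 promoter only with Renilla not read in this screen; 0% = Sendai virus plus DMSO and 100% = medium plus DMSO without virus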); conditions: HEK293 RL24 IRF3 luciferase reporter, at 10 µM, stronger effect = higher value
[8] = inhibitors of poly I:C-induced TLR3 signaling, primary screen, cell-based, poly I:C stimulus, luciferase, 10K MLSCN set (AID 602277;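 active means inhibition of the reporter signal at or above 50%; inactive means inhibition below 50%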); conditions: HEK293-TLR3 RL24 IRF3 luciferase reporter, at 10 µM, stronger effect = higher value
[9] = inhibitors of Chlamydomonas gravitaxis, primary screen, whole organism, Chlamydomonas reinhardtii, WT vs cilia-less mutant, absorbance, 96-well (AID 463189;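 active means inhibition at or above 50% relative to wild type and mutant plate controls; inactive means inhibition below 50%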;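 further: 0% = wild type cc124 cells in DMSO and 100% = ciliumless bld1 mutant cells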); conditions: OD600 absorbance, 2 days, at 10 µM, stronger effect = higher value

Chain of Voltage-gated potassium channel subunit beta-2 (Rattus norvegicus) (P62483 whole entry, looked up): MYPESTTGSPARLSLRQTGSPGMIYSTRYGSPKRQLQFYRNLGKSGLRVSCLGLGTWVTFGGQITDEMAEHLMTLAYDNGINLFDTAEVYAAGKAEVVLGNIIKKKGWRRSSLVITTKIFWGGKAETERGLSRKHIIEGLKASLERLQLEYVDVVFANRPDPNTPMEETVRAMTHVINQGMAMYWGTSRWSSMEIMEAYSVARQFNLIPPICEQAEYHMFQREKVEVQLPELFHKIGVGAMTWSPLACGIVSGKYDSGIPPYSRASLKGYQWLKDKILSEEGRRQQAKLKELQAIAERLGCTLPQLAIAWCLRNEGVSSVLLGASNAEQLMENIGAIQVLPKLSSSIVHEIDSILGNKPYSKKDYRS
Chain of Muscarinic acetylcholine receptor M4 (Homo sapiens) (P08173 whole entry, looked up): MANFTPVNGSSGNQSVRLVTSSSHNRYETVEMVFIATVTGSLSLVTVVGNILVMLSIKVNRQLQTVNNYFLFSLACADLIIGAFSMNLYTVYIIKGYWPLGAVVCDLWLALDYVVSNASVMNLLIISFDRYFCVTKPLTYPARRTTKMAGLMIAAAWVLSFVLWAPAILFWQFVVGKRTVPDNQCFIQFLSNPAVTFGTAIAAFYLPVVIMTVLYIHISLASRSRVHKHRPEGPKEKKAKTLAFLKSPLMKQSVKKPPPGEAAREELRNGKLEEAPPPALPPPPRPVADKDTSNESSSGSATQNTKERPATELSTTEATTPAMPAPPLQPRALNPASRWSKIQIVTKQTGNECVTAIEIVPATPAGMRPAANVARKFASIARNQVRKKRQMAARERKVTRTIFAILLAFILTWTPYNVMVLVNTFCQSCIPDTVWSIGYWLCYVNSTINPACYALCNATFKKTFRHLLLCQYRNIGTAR

SMILES | cell count [1] | inhibition [1] | inhibition of aggregation [2] | nuclei count [2] [%] | inhibition [3] | nuclei count [3] [%] | fluorescence slope [4] | NADPH fluorescence slope [5] | fluorescence slope [6] | inhibition [7] | inhibition [8] | inhibition [9]
CC1CCN2c3nc4ccccn4c(=O)c3CC3(C(=O)N(C)C(=O)N(C)C3=O)C2C1 (stereo unspecified) | 459 | -8.6% (inactive) | 11.4% (inactive) | 76.7 | -10% (inactive) | 95.1 | -0.523 (inactive) | -6.2e-05 (inactive) | 0.00473 (inactive) | 10.8% (inactive) | 16.3% (inactive) | 
C[C@@H]1O[C@H](C[N+](C)(C)C)C[C@H]1O |  |  |  |  |  |  |  |  |  |  |  | 3.38% (inactive)
Cc1cc(NC(=O)COC(=O)c2c(C)nn(Cc3ccccc3)c2Cl)no1 | 346 | 7.3% (inactive) | -4.8% (inactive) | 90.6 | -68.8% (inactive) | 109 | -0.377 (inactive) | -0.000127 (inactive) | 0.00868 (inactive) | 3.25% (inactive) | 12.9% (inactive) | 
CCOC(=O)C(O)(c1ccc(N(CC)C(=O)OC)cc1)C(F)(F)F (stereo unspecified) | 614 | -6.1% (inactive) | -9.5% (inactive) | 91.2 | -140% (inactive) | 111 | -0.425 (inactive) | -0.000455 (inactive) | 0.00401 (inactive) | 13.7% (inactive) | 13.7% (inactive) | 
Cn1c(C(=O)N2CCC3(CC2)OCCO3)cc2c(=O)n(C)c3ccccc3c21 | 551 | -0.2% (inactive) | 26.7% (inactive) | 104 | -17.8% (inactive) | 125 | -0.522 (inactive) | -5.9e-06 (inactive) | 0.00705 (inactive) | 13.8% (inactive) | 20.5% (inactive) | 
COC(=O)c1ccccc1-n1c(C)nc2ccccc2c1=O | 328 | -4.4% (inactive) | -24.8% (inactive) | 103 | -140% (inactive) | 115 | -0.605 (inactive) | 4.4e-06 (inactive) | 0.00587 (inactive) | -2.94% (inactive) | -2.38% (inactive) | 
